In ChEMBL document CHEMBL1649286, “ACHN-490, a neoglycoside with potent in vitro activity against multidrug-resistant Klebsiella pneumoniae isolates” (2009):
≈ marks a conversion by molar mass, not a printed value.

Legend:
Assay type in all cases: functional
Klebsiella pneumoniae [1] = assay: Antimicrobial activity against beta lactamase KPC-producing Klebsiella pneumoniae isolates assessed as resistance isolates by microdilution method
Outline: (§1)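 Broth microdilution MICs following CLSI, in cation-adjusted Mueller-Hinton broth, using custom-made panels that include piperacillin-tazobactam. Tested against 102 multidrug-resistant clinical Klebsiella pneumoniae isolates, a subset of 25 of which produce KPC carbapenemase. Cephalosporin-clavulanate combinations use clavulanate at a constant 4 mg/liter. Susceptible and resistant categories are assigned by CLSI criteria.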

Klebsiella pneumoniae [2] = assay: Antimicrobial activity against multidrug-resistant Klebsiella pneumoniae isolates assessed as susceptible isolates by microdilution method; outline: as §1
Klebsiella pneumoniae [3] = assay: Antimicrobial activity against beta lactamase KPC-producing Klebsiella pneumoniae isolates by microdilution method
Outline: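 Broth microdilution MICs following CLSI, in cation-adjusted Mueller-Hinton broth, using custom-made panels that include piperacillin-tazobactam. Cephalosporin-clavulanate combinations use clavulanate at a constant 4 mg/liter. Susceptible and resistant categories are assigned by CLSI criteria.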

Klebsiella pneumoniae [4] = assay: Antimicrobial activity against multidrug-resistant Klebsiella pneumoniae isolates by microdilution method; outline: as §1
Klebsiella pneumoniae [5] = assay: Antimicrobial activity against multidrug-resistant Klebsiella pneumoniae isolates assessed as resistance isolates by microdilution method; outline: as §1
Klebsiella pneumoniae [6] = assay: Antimicrobial activity against beta lactamase KPC-producing Klebsiella pneumoniae isolates assessed as susceptible isolates by microdilution method
Outline: (§2)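 Broth microdilution in cation-adjusted Mueller-Hinton broth following CLSI criteria, using customized panels that included piperacillin-tazobactam. MICs were read as the endpoint, and susceptibility was categorized by CLSI criteria.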

Klebsiella pneumoniae [7] = assay: Antimicrobial activity against beta lactamase KPC-producing Klebsiella pneumoniae isolates assessed as susceptible isolates by microdilution method in presence of beta-lactamase inhibitor Tazobactam
Outline: as §2, with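 “piperacillin-tazobactam. The 25 clinical KPC-producing K. pneumoniae isolates belong to a set of 102 multidrug-resistant strains.” for “piperacillin-tazobactam.”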

Klebsiella pneumoniae [8] = assay: Antimicrobial activity against multidrug-resistant Klebsiella pneumoniae isolates assessed as susceptible isolates by microdilution method in presence of beta-lactamase inhibitor Tazobactam; outline: as §1
Klebsiella pneumoniae [9] = assay: Antimicrobial activity against beta lactamase KPC-producing Klebsiella pneumoniae isolates by microdilution method in presence of beta-lactamase inhibitor Tazobactam
Outline: as §2, with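 “piperacillin-tazobactam. The 25 clinical KPC-producing K. pneumoniae isolates belong to a set of 102 multidrug-resistant strains.” for “piperacillin-tazobactam.”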

Pseudomonas aeruginosa = assay: Antimicrobial activity against Pseudomonas aeruginosa ATCC 27853 by microdilution method
Klebsiella pneumoniae [10] = assay: Antimicrobial activity against Klebsiella pneumoniae ATCC 700603 by microdilution method
Escherichia coli = assay: Antimicrobial activity against Escherichia coli ATCC 25922 by microdilution method

Compound | Activity (Klebsiella pneumoniae [1]) | Activity (Klebsiella pneumoniae [2]) | MIC50 (Klebsiella pneumoniae [3]) | MIC90 (Klebsiella pneumoniae [3]) | MIC50 (Klebsiella pneumoniae [4]) | MIC90 (Klebsiella pneumoniae [4]) | Activity (Klebsiella pneumoniae [5]) | Activity (Klebsiella pneumoniae [6]) | Activity (Klebsiella pneumoniae [7]) | Activity (Klebsiella pneumoniae [8]) | MIC50 (Klebsiella pneumoniae [9]) | MIC90 (Klebsiella pneumoniae [9]) | MIC (Pseudomonas aeruginosa) | MIC (Klebsiella pneumoniae [10]) | MIC (Escherichia coli)
NCC[C@H](O)C(=O)N[C@@H]1C[C@H](N)[C@@H](O[C@H]2O[C@H](CN)[C@@H](O)[C@H](O)[C@H]2O)[C@H](O)[C@H]1O[C@H]1O[C@H](CO)[C@@H](O)[C@H](N)[C@H]1O [AMIKACIN] | 0% | 78.4% | 32 µg/mL (≈ 54.6 µM) | 32 µg/mL (≈ 54.6 µM) | 2 µg/mL (≈ 3.42 µM) | 32 µg/mL (≈ 54.6 µM) | 4.9% | 48% |  |  |  |  |  |  | 
NCC[C@H](O)C(=O)N[C@@H]1C[C@H](N)[C@@H](O[C@H]2O[C@H](CN)CC[C@H]2N)[C@H](O)[C@H]1O[C@H]1O[C@H](CO)[C@@H](O)[C@H](N)[C@H]1O [ARBEKACIN] |  |  | 8 µg/mL (≈ 14.5 µM) | 16 µg/mL (≈ 29 µM) | 4 µg/mL (≈ 7.24 µM) | 16 µg/mL (≈ 29 µM) |  |  |  |  |  |  |  |  | 
CC(C)(O/N=C(\C(=O)N[C@@H]1C(=O)N2C(C(=O)[O-])=C(C[n+]3ccccc3)CS[C@H]12)c1csc(N)n1)C(=O)O [CEFTAZIDIME] |  | 9.8% | > 32 µg/mL | > 32 µg/mL | > 32 µg/mL | > 32 µg/mL |  | 0% |  |  |  |  |  |  | 
NC[C@@H]1O[C@H](O[C@H]2[C@@H](O)[C@H](O[C@@H]3[C@@H](O)[C@H](N)C[C@H](N)[C@H]3O[C@H]3O[C@H](CN)[C@@H](O)[C@H](O)[C@H]3N)O[C@@H]2CO)[C@H](N)[C@@H](O)[C@@H]1O [FRAMYCETIN] |  |  | 2 µg/mL (≈ 3.25 µM) | 32 µg/mL (≈ 52.1 µM) | 2 µg/mL (≈ 3.25 µM) | 32 µg/mL (≈ 52.1 µM) |  |  |  |  |  |  |  |  | 
C[C@@H](O)[C@H]1C(=O)N2C(C(=O)O)=C(SCCNC=N)C[C@H]12 [IMIPENEM ANHYDROUS] |  | 75.5% | 8 µg/mL (≈ 26.7 µM) | > 16 µg/mL | 0.5 µg/mL (≈ 1.67 µM) | 8 µg/mL (≈ 26.7 µM) |  | 12% |  |  |  |  |  |  | 
CCN1CCN(C(=O)N[C@@H](C(=O)N[C@@H]2C(=O)N3[C@@H]2SC(C)(C)[C@@H]3C(=O)O)c2ccccc2)C(=O)C1=O [PIPERACILLIN] |  |  |  |  |  |  |  |  | 0% | 38.2% | > 64 µg/mL | > 64 µg/mL |  |  | 
CN[C@@H]1[C@@H](O)[C@@H](O[C@@H]2[C@@H](O)[C@H](O[C@H]3OC(CNCCO)=CC[C@H]3N)[C@@H](N)C[C@H]2NC(=O)[C@@H](O)CCN)OC[C@]1(C)O [PLAZOMICIN] |  |  | 0.5 µg/mL (≈ 0.844 µM) | 1 µg/mL (≈ 1.69 µM) | 0.5 µg/mL (≈ 0.844 µM) | 1 µg/mL (≈ 1.69 µM) |  |  |  |  |  |  | 4 µg/mL (≈ 6.75 µM) | 0.25 µg/mL (≈ 0.422 µM) | 0.5 µg/mL (≈ 0.844 µM)
CN(C)c1cc(NC(=O)CNC(C)(C)C)c(O)c2c1C[C@H]1C[C@H]3[C@H](N(C)C)C(O)=C(C(N)=O)C(=O)[C@@]3(O)C(O)=C1C2=O [TIGECYCLINE] |  | 90.2% | 1 µg/mL (≈ 1.71 µM) | 2 µg/mL (≈ 3.41 µM) | 1 µg/mL (≈ 1.71 µM) | 2 µg/mL (≈ 3.41 µM) |  | 96% |  |  |  |  |  |  | 
NC[C@H]1O[C@H](O[C@H]2[C@H](O)[C@@H](O[C@H]3O[C@H](CO)[C@@H](O)[C@H](N)[C@H]3O)[C@H](N)C[C@@H]2N)[C@H](N)C[C@@H]1O [TOBRAMYCIN] | 92% | 10.8% | 32 µg/mL (≈ 68.4 µM) | ≥ 64 µg/mL | 32 µg/mL (≈ 68.4 µM) |  | 76.5% | 8% |  |  |  |  |  |  | 
GENTAMICIN | 12% | 25.5% | 8 µg/mL | 16 µg/mL | 8 µg/mL | > 64 µg/mL | 39.2% | 44% |  |  |  |  |  |  | 
